The values that follow come from ChEMBL document CHEMBL1781968, “δ-Carbolines and their ring-opened analogs: synthesis and evaluation against fungal and bacterial opportunistic pathogens” (Eur J Med Chem, 2011).

Molecules are shown by their SMILES.

In data set [1] the test system is Aspergillus fumigatus. The experiment in a line: Antifungal activity against Aspergillus fumigatus ATCC 204305 by NCCLS method. Type of data set: functional, organism-based. Put shortly:
(§1)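 Modified NCCLS microdilution for fungi. Samples in DMSO serially diluted with 0.9% saline, in duplicate, final concentrations from 20 μg/mL down. Inocula matched to 0.5 McFarland (630 nm) and diluted in Sabouraud dextrose broth. Growth, solvent and medium controls included. OD 530 nm read before and after incubation. IC50 from percent growth curve. MIC is no detectable growth. MFC is lowest concentration killing the organism.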

Data set [2] concerns Cryptococcus neoformans. The experiment in a line: Antifungal activity against Cryptococcus neoformans ATCC 90113 by NCCLS method. Type of data set: functional, organism-based. An outline of the steps:
as §1

The subject of data set [3] is Candida albicans. The experiment in a line: Antifungal activity against Candida albicans ATCC 90028 by NCCLS method. Type of data set: functional, organism-based. Put shortly:
as §1

For data set [4], the system named is Mycobacterium intracellulare. Briefly: Antibacterial activity against Mycobacterium intracellular ATCC 23068 by alamar blue method. Type of data set: functional, organism-based. An outline of the steps: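 Modified Alamar blue method (Franzblau). Samples in DMSO serially diluted in 0.9% saline, in duplicate, final concentrations starting at 20 μg/mL. Inoculum adjusted to 0.5 McFarland, then diluted in Middlebrook 7H9 with OADC enrichment plus 5% Alamar blue. Fluorescence read (ex 544/em 590 nm) before and after incubation. IC50 from percent growth versus concentration. MIC is no detectable growth.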

Data set [5] relates to Escherichia coli. The experiment in a line: Antibacterial activity against Escherichia coli by NCCLS method. The class given is functional, organism-based. An outline of the steps:
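Modified NCCLS broth microdilution. DMSO-dissolved samples serially diluted in 0.9% saline, tested in duplicate, final concentrations starting at 20 μg/mL. Inoculum set to 0.5 McFarland (absorbance 630 nm) and diluted in cation-adjusted Mueller–Hinton broth. Growth, solvent and medium controls on each plate. Read at 530 nm before and after incubation. IC50 from percent growth versus concentration. MIC is lowest concentration with no detectable growth.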

Data set [6] can be described thus: Cytotoxicity against african green monkey Vero cell after 48 hrs by neutral red uptake assay. The following applies: chlorocebus sabaeus, Vero cells; read-out: TC50. Type of data set: cell-based. Put shortly: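 VERO kidney fibroblasts seeded at 25,000 cells/well and incubated 24 h. Compounds added, highest concentration 10 μg/mL, then 48 h further incubation. Viable cells measured by neutral red assay. IC50 taken from growth-inhibition dose curves. Doxorubicin as positive control, DMSO as vehicle control.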

The subject of data set [7] is Staphylococcus aureus. The experiment in a line: Antibacterial activity against methicillin-resistant Staphylococcus aureus ATCC 33591 by NCCLS method. The class given is functional, organism-based. Put shortly:
(§2)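 Broth microdilution (modified NCCLS). Samples in DMSO serially diluted in 0.9% saline, tested in duplicate, highest final concentration 20 μg/mL. Inoculum matched to 0.5 McFarland standard by absorbance at 630 nm, then diluted in cation-adjusted Mueller–Hinton broth. Growth, solvent and medium controls on each plate. Absorbance at 530 nm read before and after incubation. IC50 taken from percent growth versus concentration plot; MIC is lowest concentration with no detectable growth; MBC is lowest concentration killing the organism.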

In data set [8] the test system is Staphylococcus aureus. Briefly: Antibacterial activity against Staphylococcus aureus ATCC 29213 by NCCLS method. The class given is functional, organism-based. Put shortly:
as §2

With `C[n+]1cccc2c1c1ccccc1n2CCCCCC1CCCCC1.[I-]`, the IC50 in data set [1] was found to be 0.45 µg/mL; in data set [2], 0.45 µg/mL; in data set [3], 3 µg/mL; in data set [4], 0.55 µg/mL; in data set [5], 5 µg/mL; in data set [7], 1.5 µg/mL. The figures for the MFC in data set [1], in data set [2] and in data set [3] were 5 µg/mL, 5 µg/mL and over 20 µg/mL, respectively. The MIC in data set [1] is 0.63 µg/mL; in data set [2], 0.63 µg/mL; in data set [3], 5 µg/mL; in data set [4] it was 1.3 µg/mL; in data set [5] it was over 20 µg/mL; in data set [7], 2.5 µg/mL. The MBC in data set [4] is 2.5 µg/mL; in data set [5], over 20 µg/mL; in data set [7], 5 µg/mL. For the same compound, in data set [6], the CC50 at 48 h amounted to 7.5 µg/mL.

In the case of `C[n+]1cccc2c1c1cc(C(F)(F)F)ccc1n2CCCCCC1CCCCC1.[I-]`, the IC50 in data set [1] was 18 µg/mL; in data set [2], 0.4 µg/mL; in data set [8], 0.4 µg/mL; in data set [3], 5.8 µg/mL; in data set [4], 0.8 µg/mL; in data set [5], 7.6 µg/mL. The compound further showed an IC50 in data set [7] of 1.2 µg/mL. The MFC is over 20 µg/mL in data set [1], 1.3 µg/mL in data set [2] and 20 µg/mL in data set [3]. Moreover, the MIC in data set [1] is over 20 µg/mL; in data set [2], 0.6 µg/mL; in data set [8], 0.6 µg/mL; in data set [3], 10 µg/mL; in data set [4], 1.3 µg/mL; in data set [5], over 20 µg/mL. Besides, it took 2.5 µg/mL to inhibit growth in data set [7] (MIC). Also, the MBC in data set [8] was 10 µg/mL; in data set [4], 2.5 µg/mL; in data set [5], over 20 µg/mL; in data set [7], 10 µg/mL. Further, in data set [6], the CC50 at 48 h was over 10 µg/mL.

On to `C[n+]1cccc2c1c1cc(Cl)ccc1n2CCCCCC1CCCCC1.[I-]`, for which the IC50 in data set [1] worked out at 16 µg/mL; in data set [2], 0.4 µg/mL; in data set [8], 0.5 µg/mL; in data set [3], 2 µg/mL; in data set [4], 0.7 µg/mL; in data set [5], 5.9 µg/mL. In data set [7], this compound returned an IC50 of 1.3 µg/mL. Moreover, the MFC worked out at 20 µg/mL in data set [1], 0.6 µg/mL in data set [2] and 5 µg/mL in data set [3]. In addition, the MIC was 20 µg/mL in data set [1]; 0.6 µg/mL in data set [2]; 1.3 µg/mL in data set [8]; 5 µg/mL in data set [3]; 1.3 µg/mL in data set [4]; over 20 µg/mL in data set [5]. Moreover, in data set [7], the MIC was 2.5 µg/mL. The MBC in data set [8] is 10 µg/mL; in data set [4] it was 2.5 µg/mL; in data set [5], over 20 µg/mL; in data set [7], 10 µg/mL. In data set [6], the CC50 at 48 h was over 10 µg/mL.

Take `Cc1ccc2c(c1)c1c(ccc[n+]1C)n2CCCCCC1CCCCC1.[I-]`: the IC50 in data set [1] turned out to be 17 µg/mL; in data set [2], 1.3 µg/mL; in data set [8] it was 0.4 µg/mL; in data set [3], 2.9 µg/mL; in data set [4], 1.5 µg/mL; in data set [5], 5.6 µg/mL. The compound also registered an IC50 in data set [7] of 1.6 µg/mL. Further, the MFC in data set [1] was over 20 µg/mL; in data set [2], 2.5 µg/mL; in data set [3] it was 20 µg/mL. The MIC in data set [1] was 20 µg/mL; in data set [2], 2.5 µg/mL; in data set [8] it was 0.6 µg/mL; in data set [3], 5 µg/mL; in data set [4] it was 2.5 µg/mL; in data set [5] it was over 20 µg/mL. The same compound yielded an MIC in data set [7] of 5 µg/mL. The MBC in data set [8] was 10 µg/mL; in data set [4], 5 µg/mL; in data set [5], over 20 µg/mL; in data set [7] it was 10 µg/mL. For the same compound, in data set [6], the CC50 at 48 h is over 10 µg/mL.

Consider `C[n+]1cccc2c1c1cc(F)ccc1n2CCCCCC1CCCCC1.[I-]`, for which the IC50 was 12 µg/mL in data set [1]; 0.6 µg/mL in data set [2]; 0.7 µg/mL in data set [8]; 6.5 µg/mL in data set [3]; 1.2 µg/mL in data set [4]; 13 µg/mL in data set [5]. The same compound yielded an IC50 in data set [7] of 2.8 µg/mL. Also, the MFC is over 20 µg/mL in data set [1], 1.3 µg/mL in data set [2] and 20 µg/mL in data set [3]. Further, the MIC is 20 µg/mL in data set [1]; 1.3 µg/mL in data set [2]; 1.3 µg/mL in data set [8]; 20 µg/mL in data set [3]; 2.5 µg/mL in data set [4]; over 20 µg/mL in data set [5]. Moreover, the lowest concentration to inhibit growth in data set [7] (MIC) was 5 µg/mL. Moreover, the MBC was 20 µg/mL in data set [8], 5 µg/mL in data set [4], over 20 µg/mL in data set [5] and 20 µg/mL in data set [7]. For the same compound, in data set [6], the CC50 at 48 h is over 10 µg/mL.
